In brackets after ≈: the same amount, converted by molar mass.
What was measured:
Assay type in all cases: functional
[1] = system: Saccharomyces cerevisiae; experiment: Antimicrobial activity against Saccharomyces cerevisiae YUG37 transformed with plasmid carrying cyp51B gene with doxycycline-regulatable promoter by broth dilution method in presence of doxycycline
Outline: (§1)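 CLSI M27-A2 broth microdilution in induction medium (galactose plus raffinose, 2%) containing 5 μg ml−1 doxycycline. Inoculum 2.5 × 10^3 cells ml−1. Final fluconazole 0.031–16 μg ml−1; clotrimazole, itraconazole and posaconazole 0.004–2.0 μg ml−1. Plates incubated at 30°C and scored at 72 h. MIC is the lowest concentration giving ≥80% growth inhibition versus drug-free control wells.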

[2] = system: Saccharomyces cerevisiae; experiment: Antimicrobial activity against Saccharomyces cerevisiae YUG37 transformed with plasmid carrying cyp51A gene in reverse orientation without doxycycline-regulatable promoter by broth dilution method
Outline: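 Reverse-oriented cyp51A control strain tested in galactose/raffinose medium without doxycycline. Otherwise CLSI M27-A2 broth microdilution with inoculum 2.5 × 10^3 cells ml−1. Incubated at 30°C and read at 72 h. MIC is the lowest concentration giving ≥80% growth inhibition relative to control wells.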

[3] = system: Saccharomyces cerevisiae; experiment: Antimicrobial activity against Saccharomyces cerevisiae YUG37 transformed with plasmid carrying cyp51A gene with doxycycline-regulatable promoter by broth dilution method in presence of doxycycline; outline: as §1
[4] = system: Saccharomyces cerevisiae; experiment: Induction of 14alpha-Methylergosta 8,24-dien- 3beta-6alpha-diol production in Saccharomyces cerevisiae YUG37 transformed with plasmid carrying cyp51A gene with compound-regulatable promoter by GC-MS analysis
Outline: (§2)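 YUG37-erg11 yeast (native ERG11 under a doxycycline-regulatable promoter) carrying pYES2.1 with intronless A. fumigatus cyp51A or cyp51B. Single colonies, triplicate constructs, were grown in YM with 2% galactose/raffinose plus 5 μg ml−1 doxycycline for 72 h at 30°C and 180 rpm. Sterols were analysed by GC-MS and reported as mean % of sterol composition (SD).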

[5] = system: Saccharomyces cerevisiae; experiment: Induction of 14alpha-Methylergosta 8,24-dien- 3beta-6alpha-diol production in Saccharomyces cerevisiae YUG37 transformed with plasmid carrying cyp51A gene in reverse orientation without doxycycline-regulatable promoter by GC-MS analysis
Outline: (§3)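 The control was YUG37-erg11 transformed with pYES2.1 carrying reverse-oriented cyp51A, in triplicate. It was cultured 72 h (30°C, 180 rpm) in galactose/raffinose (2%) YM either with 5 μg ml−1 doxycycline or without doxycycline. GC-MS sterol profiling gave mean % of sterol composition (SD).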

[6] = system: Saccharomyces cerevisiae; experiment: Induction of lanosterol/obtusifoliol production in Saccharomyces cerevisiae YUG37 transformed with plasmid carrying cyp51A gene with compound-regulatable promoter by GC-MS analysis; outline: as §2
[7] = system: Saccharomyces cerevisiae; experiment: Induction of 4,14alpha-dimethylcholesta 8,24-dienol production in Saccharomyces cerevisiae YUG37 transformed with plasmid carrying cyp51B gene with compound-regulatable promoter by GC-MS analysis; outline: as §2
[8] = system: Saccharomyces cerevisiae; experiment: Induction of 4,14alpha-dimethylcholesta 8,24-dienol production in Saccharomyces cerevisiae YUG37 transformed with plasmid carrying cyp51A gene with compound-regulatable promoter by GC-MS analysis; outline: as §2
[9] = system: Saccharomyces cerevisiae; experiment: Induction of 4,14alpha-dimethylcholesta 8,24-dienol production in Saccharomyces cerevisiae YUG37 transformed with plasmid carrying cyp51A gene in reverse orientation without doxycycline-regulatable promoter by GC-MS analysis; outline: as §3
[10] = system: Saccharomyces cerevisiae; experiment: Induction of 4alpha-methylfecosterol production in Saccharomyces cerevisiae YUG37 transformed with plasmid carrying cyp51A gene with compound-regulatable promoter by GC-MS analysis; outline: as §2
[11] = system: Saccharomyces cerevisiae; experiment: Induction of ergosterol production in Saccharomyces cerevisiae YUG37 transformed with plasmid carrying cyp51A gene in reverse orientation without doxycycline-regulatable promoter by GC-MS analysis; outline: as §3
[12] = system: Saccharomyces cerevisiae; experiment: Induction of 4alpha-methylfecosterol production in Saccharomyces cerevisiae YUG37 transformed with plasmid carrying cyp51B gene with compound-regulatable promoter by GC-MS analysis; outline: as §2
[13] = system: Saccharomyces cerevisiae; experiment: Induction of 14alpha-Methylergosta 8,24-dien- 3beta-6alpha-diol production in Saccharomyces cerevisiae YUG37 transformed with plasmid carrying cyp51B gene with compound-regulatable promoter by GC-MS analysis; outline: as §2
[14] = system: Saccharomyces cerevisiae; experiment: Induction of ergosterol production in Saccharomyces cerevisiae YUG37 transformed with plasmid carrying cyp51A gene with compound-regulatable promoter by GC-MS analysis; outline: as §2
[15] = system: Saccharomyces cerevisiae; experiment: Induction of 4alpha-methylfecosterol production in Saccharomyces cerevisiae YUG37 transformed with plasmid carrying cyp51A gene in reverse orientation without doxycycline-regulatable promoter by GC-MS analysis; outline: as §3
[16] = system: Saccharomyces cerevisiae; experiment: Induction of ergosterol production in Saccharomyces cerevisiae YUG37 transformed with plasmid carrying cyp51B gene with compound-regulatable promoter by GC-MS analysis; outline: as §2
[17] = system: Saccharomyces cerevisiae; experiment: Induction of lanosterol/obtusifoliol production in Saccharomyces cerevisiae YUG37 transformed with plasmid carrying cyp51B gene with compound-regulatable promoter by GC-MS analysis; outline: as §2
[18] = system: Saccharomyces cerevisiae; experiment: Induction of lanosterol/obtusifoliol production in Saccharomyces cerevisiae YUG37 transformed with plasmid carrying cyp51A gene in reverse orientation without doxycycline-regulatable promoter by GC-MS analysis; details: in the assay text read “with doxycycline-regulatable promoter” for “without doxycycline-regulatable promoter”; outline: as §3
[19] = system: Saccharomyces cerevisiae; experiment: Ratio of MIC for Saccharomyces cerevisiae YUG37 transformed with plasmid carrying cyp51A gene with compound-regulatable promoter to MIC for Saccharomyces cerevisiae YUG37 transformed with plasmid carrying cyp51B gene with compound-regulatable promoter

Question: What does the source list for `Clc1ccccc1C(c1ccccc1)(c1ccccc1)n1ccnc1` [CLOTRIMAZOLE]?
Answer: MIC [1]: 0.016 µg/mL; MIC [2]: 0.016 µg/mL (≈ 0.0464 µM); MIC [3]: 0.016 µg/mL

Question: For `C[C@H]1c2cccc(O)c2C(=O)C2=C(O)[C@]3(O)C(=O)C(C(N)=O)=C(O)[C@@H](N(C)C)[C@@H]3[C@@H](O)[C@@H]21.O` [DOXYCYCLINE], which Activity [4] is on record?
Answer: The Activity was 20.5%.

Question: What about the Activity [5] of the same compound?
Answer: The Activity was 51.1%.

Question: And the Activity [6]?
Answer: Its Activity is 34.1%.

Question: What about the Activity [7] of the same compound?
Answer: The Activity was 2.9%.

Question: And the Activity [8]?
Answer: The Activity was 2.6%.

Question: And the Activity [9]?
Answer: Its Activity is 3.3%.

Question: What about the Activity [10] of the same compound?
Answer: Its Activity is 2%.

Question: And the Activity [11]?
Answer: Its Activity is 4%.

Question: And the Activity [12]?
Answer: The Activity was 1.7%.

Question: And the Activity [13]?
Answer: Its Activity is 10.5%.

Question: What about the Activity [14] of the same compound?
Answer: The Activity was 40.8%.

Question: And the Activity [15]?
Answer: The Activity was 1.9%.

Question: What about the Activity [16] of the same compound?
Answer: The Activity was 39.5%.

Question: And the Activity [17]?
Answer: The Activity was 45.4%.

Question: And the Activity [18]?
Answer: Its Activity is 40.6%.

Question: `OC(Cn1cncn1)(Cn1cncn1)c1ccc(F)cc1F` [FLUCONAZOLE] was tested. Which MIC [1] did it give?
Answer: Its MIC is 0.5 µg/mL.

Question: What about the Ratio [19] of the same compound?
Answer: Its Ratio is 16.

Question: What about the MIC [2] of the same compound?
Answer: The MIC was 0.25 µg/mL (≈ 0.816 µM).

Question: And the MIC [3]?
Answer: Its MIC is 8 µg/mL.

Question: What does the source list for `CCC(C)n1ncn(-c2ccc(N3CCN(c4ccc(OCC5COC(Cn6cncn6)(c6ccc(Cl)cc6Cl)O5)cc4)CC3)cc2)c1=O` (stereo unspecified) [ITRACONAZOLE]?
Answer: MIC [1]: 0.125 µg/mL; MIC [2]: 0.031 µg/mL (≈ 0.0439 µM); MIC [3]: 0.125 µg/mL

Question: How did the MIC [1] turn out when `CC[C@@H]([C@H](C)O)n1ncn(-c2ccc(N3CCN(c4ccc(OC[C@@H]5CO[C@@](Cn6cncn6)(c6ccc(F)cc6F)C5)cc4)CC3)cc2)c1=O` [POSACONAZOLE] was run?
Answer: Its MIC is 0.063 µg/mL.

Question: And the MIC [2]?
Answer: The MIC was 0.063 µg/mL (≈ 0.0899 µM).

Question: What about the MIC [3] of the same compound?
Answer: Its MIC is 0.063 µg/mL.

Question: Which results are given for `C[C@@H](c1ncncc1F)[C@](O)(Cn1cncn1)c1ccc(F)cc1F` [VORICONAZOLE]?
Answer: MIC [1]: 0.004 µg/mL; MIC [2]: 0.004 µg/mL (≈ 0.0115 µM); MIC [3]: 0.004 µg/mL
